Tests used:
[1] = Fraction unbound in dog plasma after 18 hrs by equilibrium dialysis method; type: ADME, cell-free, Canis lupus familiaris
Outline: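 Unbound plasma fraction determined by equilibrium dialysis, 18 h at 37 °C.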

[2] = target: T1, Phosphatidylinositol 4,5-bisphosphate 3-kinase catalytic subunit delta isoform (Homo sapiens, UniProt O00329); assay: Inhibition of human recombinant His6-tagged PI3K p110delta expressed in baculovirus infected cells using DiC8-PI(4,5)P2 as substrate after 20 mins by AlphaScreen assay
T1 sequence (O00329 whole entry): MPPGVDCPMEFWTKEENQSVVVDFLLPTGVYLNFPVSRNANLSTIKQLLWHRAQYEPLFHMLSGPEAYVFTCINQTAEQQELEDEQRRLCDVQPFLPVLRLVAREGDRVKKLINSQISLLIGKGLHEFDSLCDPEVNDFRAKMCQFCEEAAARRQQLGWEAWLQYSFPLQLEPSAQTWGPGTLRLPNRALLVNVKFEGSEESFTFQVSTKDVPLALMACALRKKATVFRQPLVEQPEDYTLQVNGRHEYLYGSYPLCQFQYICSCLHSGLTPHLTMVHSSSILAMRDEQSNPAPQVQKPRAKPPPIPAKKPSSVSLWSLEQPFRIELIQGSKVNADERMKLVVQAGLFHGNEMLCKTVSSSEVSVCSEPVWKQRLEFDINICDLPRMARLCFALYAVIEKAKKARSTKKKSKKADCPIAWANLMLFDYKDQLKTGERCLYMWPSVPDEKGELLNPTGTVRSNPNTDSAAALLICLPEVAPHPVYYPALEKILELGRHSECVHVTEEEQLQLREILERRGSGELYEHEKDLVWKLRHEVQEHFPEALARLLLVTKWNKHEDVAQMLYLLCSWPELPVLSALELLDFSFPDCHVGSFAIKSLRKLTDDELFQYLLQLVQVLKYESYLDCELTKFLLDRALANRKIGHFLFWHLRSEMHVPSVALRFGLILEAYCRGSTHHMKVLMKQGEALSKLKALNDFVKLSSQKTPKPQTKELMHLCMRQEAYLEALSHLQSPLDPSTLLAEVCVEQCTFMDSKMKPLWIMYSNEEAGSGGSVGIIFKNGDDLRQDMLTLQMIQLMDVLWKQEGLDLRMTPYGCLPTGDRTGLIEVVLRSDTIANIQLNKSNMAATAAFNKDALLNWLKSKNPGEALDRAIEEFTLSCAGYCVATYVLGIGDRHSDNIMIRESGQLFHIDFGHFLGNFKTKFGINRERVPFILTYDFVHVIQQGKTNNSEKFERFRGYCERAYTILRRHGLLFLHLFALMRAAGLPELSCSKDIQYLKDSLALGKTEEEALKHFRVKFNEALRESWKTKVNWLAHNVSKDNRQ

[3] = Antiplatelet activity in human whole blood assessed as inhibition of ADP-induced platelet aggregation by impedance aggregometry; type: functional, tissue-based
Outline: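 Citrated whole blood drawn by venipuncture from healthy human donors or beagle dogs, sodium citrate at 11 mM final in blood. ADP-induced aggregation read by Multiplate impedance aggregometry. N > 3.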

- fraction unbound at 18 h [1]: 0.3
- IC50 [2]: 0.168 µM
- IC50 [3]: 2.1 µM
Compound: C[C@H]1CN(c2cc(N(CCO)Cc3cccc4ccccc34)[nH]c(=O)n2)CCO1

Source: ChEMBL document CHEMBL2163325, “Discovery of phosphoinositide 3-kinases (PI3K) p110β isoform inhibitor 4-[2-hydroxyethyl(1-naphthylmethyl)amino]-6-[(2S)-2-methylmorpholin-4-yl]-1H-pyrimidin-2-one, an effective antithrombotic agent without associated bleeding and insulin resistance” (Bioorg Med Chem Lett, 2012)
